How the values were obtained:
CYP3A4 = CYP3A4 (Homo sapiens, UniProt P08684); assay: Inhibition of human CYP3A4 expressed in baculovirus-infected insect cells at 10 uM using Luciferin-PFBE as substrate in presence of NADPH by P450-Glo luminescence assay relative to control; type: ADME; settings: probe Luciferin-PFBE
hERG (KCNH2) = hERG (KCNH2) (Homo sapiens, UniProt Q12809); assay: Inhibition of human ERG at 10 uM by Tracer Red dye based fluorescence polarization assay relative to control; settings: probe Tracer Red dye
Sequence of hERG (KCNH2) (Q12809 whole entry): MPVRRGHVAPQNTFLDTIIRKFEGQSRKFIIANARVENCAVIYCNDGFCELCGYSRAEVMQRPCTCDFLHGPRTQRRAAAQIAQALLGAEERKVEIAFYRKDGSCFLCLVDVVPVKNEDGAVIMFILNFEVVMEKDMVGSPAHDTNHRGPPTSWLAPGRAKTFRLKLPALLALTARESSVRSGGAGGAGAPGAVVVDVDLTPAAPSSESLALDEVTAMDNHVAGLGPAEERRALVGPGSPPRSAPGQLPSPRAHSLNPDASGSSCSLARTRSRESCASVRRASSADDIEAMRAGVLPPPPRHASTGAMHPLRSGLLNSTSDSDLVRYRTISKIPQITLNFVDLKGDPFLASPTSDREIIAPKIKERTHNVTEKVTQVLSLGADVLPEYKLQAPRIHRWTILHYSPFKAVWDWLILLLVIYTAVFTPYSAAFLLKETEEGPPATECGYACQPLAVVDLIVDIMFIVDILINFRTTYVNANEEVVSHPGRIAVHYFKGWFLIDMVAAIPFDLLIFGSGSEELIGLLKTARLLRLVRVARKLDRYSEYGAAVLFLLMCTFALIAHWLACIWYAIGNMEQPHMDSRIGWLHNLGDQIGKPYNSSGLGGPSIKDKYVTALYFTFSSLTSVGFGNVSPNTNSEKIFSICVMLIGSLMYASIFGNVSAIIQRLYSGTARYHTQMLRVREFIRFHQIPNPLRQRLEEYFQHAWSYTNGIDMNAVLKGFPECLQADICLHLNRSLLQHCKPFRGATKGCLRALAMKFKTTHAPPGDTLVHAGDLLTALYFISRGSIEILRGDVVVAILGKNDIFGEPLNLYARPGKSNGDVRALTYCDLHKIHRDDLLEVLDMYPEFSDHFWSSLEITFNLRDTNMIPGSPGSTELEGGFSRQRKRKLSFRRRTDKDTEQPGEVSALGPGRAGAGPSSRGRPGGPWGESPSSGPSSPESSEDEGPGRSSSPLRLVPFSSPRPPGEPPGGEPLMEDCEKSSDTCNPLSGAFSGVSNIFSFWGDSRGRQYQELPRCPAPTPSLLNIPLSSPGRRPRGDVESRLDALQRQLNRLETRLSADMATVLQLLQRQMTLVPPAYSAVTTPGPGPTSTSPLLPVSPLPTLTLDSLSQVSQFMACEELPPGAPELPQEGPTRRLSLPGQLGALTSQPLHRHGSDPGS

[1] = Lipophilicity, log P of the compound; type: physicochemical; settings: octanol/water
CYP2D6 = CYP2D6 (Homo sapiens, UniProt P10635); assay: Inhibition of human CYP2D6 expressed in baculovirus-infected insect cells at 10 uM using Luciferin-ME EGE as substrate in presence of NADPH by P450-Glo luminescence assay relative to control; type: ADME; settings: probe Luciferin-ME EGE
Sequence of CYP2D6 (P10635 whole entry): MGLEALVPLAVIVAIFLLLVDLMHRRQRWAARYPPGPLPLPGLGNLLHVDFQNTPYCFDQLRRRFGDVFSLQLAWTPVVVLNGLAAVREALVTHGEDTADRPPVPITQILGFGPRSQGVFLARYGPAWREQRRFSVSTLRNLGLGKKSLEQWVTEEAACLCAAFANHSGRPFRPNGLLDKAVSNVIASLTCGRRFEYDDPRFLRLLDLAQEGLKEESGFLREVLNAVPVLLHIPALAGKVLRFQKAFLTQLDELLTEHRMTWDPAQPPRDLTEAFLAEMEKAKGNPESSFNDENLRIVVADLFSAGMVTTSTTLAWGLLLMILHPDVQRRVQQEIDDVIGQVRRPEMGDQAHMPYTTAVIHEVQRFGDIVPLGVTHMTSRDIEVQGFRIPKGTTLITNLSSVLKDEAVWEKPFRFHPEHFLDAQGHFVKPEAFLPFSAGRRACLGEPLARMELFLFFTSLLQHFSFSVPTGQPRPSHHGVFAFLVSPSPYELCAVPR
Summary of the method: (§1)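 CYP enzymes as microsomal preparations from baculovirus-infected insect cells, run on the P450-Glo luminogenic substrate platform. A fall in light output indicates inhibition.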

CYP2C9 = CYP2C9 (Homo sapiens, UniProt P11712); assay: Inhibition of human CYP2C9 expressed in baculovirus-infected insect cells at 10 uM using Luciferin-H as substrate in presence of NADPH by P450-Glo luminescence assay relative to control; settings: probe Luciferin-H
Sequence of CYP2C9 (P11712 whole entry): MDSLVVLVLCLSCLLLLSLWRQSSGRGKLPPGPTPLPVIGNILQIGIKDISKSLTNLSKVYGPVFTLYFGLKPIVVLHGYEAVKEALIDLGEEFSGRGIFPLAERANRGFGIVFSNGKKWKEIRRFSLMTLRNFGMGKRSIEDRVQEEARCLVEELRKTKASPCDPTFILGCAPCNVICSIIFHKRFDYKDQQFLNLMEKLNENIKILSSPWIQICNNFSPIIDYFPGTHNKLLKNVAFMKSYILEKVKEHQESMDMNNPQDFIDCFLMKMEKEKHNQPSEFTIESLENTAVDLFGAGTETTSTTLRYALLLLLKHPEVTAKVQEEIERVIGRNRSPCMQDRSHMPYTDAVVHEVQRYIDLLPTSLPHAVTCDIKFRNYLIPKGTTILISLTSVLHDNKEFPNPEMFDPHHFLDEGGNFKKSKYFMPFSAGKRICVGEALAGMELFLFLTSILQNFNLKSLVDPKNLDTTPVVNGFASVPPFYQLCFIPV

CYP1A2 = target: T1, CYP1A2 (Homo sapiens, UniProt P05177); assay: Inhibition of human CYP1A2 expressed in baculovirus-infected insect cells at 10 uM using Luciferin-1A2 as substrate in presence of NADPH by P450-Glo luminescence assay relative to control; type: ADME; settings: probe Luciferin-1A2; summary of the method: as §1
T1 sequence (P05177 whole entry): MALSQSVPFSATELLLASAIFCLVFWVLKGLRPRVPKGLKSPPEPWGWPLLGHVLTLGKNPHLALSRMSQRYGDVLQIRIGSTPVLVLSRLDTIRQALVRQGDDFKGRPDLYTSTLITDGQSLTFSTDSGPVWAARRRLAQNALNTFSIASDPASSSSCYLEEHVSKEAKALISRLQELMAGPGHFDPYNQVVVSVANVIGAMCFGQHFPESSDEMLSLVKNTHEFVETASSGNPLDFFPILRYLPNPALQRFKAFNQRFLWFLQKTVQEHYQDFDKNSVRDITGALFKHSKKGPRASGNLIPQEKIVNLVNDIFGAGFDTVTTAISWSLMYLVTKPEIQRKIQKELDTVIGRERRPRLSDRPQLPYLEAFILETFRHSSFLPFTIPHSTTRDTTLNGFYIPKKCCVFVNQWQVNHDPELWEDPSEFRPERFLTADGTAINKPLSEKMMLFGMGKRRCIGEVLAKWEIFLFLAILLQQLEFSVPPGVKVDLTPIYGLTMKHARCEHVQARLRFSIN

[2] = Cytotoxicity against human A549 cells assessed as cell growth at 10 uM by Cell titer-Glo assay relative to control; type: cell-based; settings: read-out: Activity
Summary of the method: (§2)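 A549 and WI-38 cells grown in DMEM with 10% v/v FCS, streptomycin 100 µg/ml and penicillin G 100 U/ml. Cell number read as cellular ATP by CellTiter-Glo luminescence. Growth 60–100% scored non-cytotoxic, 0–60% cytostatic, below 0 cytotoxic.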

Aurora kinase B = Aurora kinase B (Homo sapiens, UniProt Q96GD4); assay: Inhibition of N-terminal-GST-tagged recombinant full length human Aurora B expressed in baculovirus infected Sf9 cells at 10 uM using native Swine Myelin Basic Protein as substrate measured after 60 mins by ADP-Glo assay relative to control; settings: probe native Swine Myelin Basic Protein
Sequence of Aurora kinase B (Q96GD4 whole entry): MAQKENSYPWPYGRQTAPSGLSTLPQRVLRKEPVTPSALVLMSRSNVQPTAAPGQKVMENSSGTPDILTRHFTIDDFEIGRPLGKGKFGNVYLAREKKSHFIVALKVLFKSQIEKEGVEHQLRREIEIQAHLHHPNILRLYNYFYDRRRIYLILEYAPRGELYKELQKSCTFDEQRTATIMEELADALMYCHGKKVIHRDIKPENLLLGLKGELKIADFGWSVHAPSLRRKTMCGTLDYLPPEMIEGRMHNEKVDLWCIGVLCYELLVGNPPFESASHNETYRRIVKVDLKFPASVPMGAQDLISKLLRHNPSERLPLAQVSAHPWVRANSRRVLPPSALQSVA
Summary of the method: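 Aurora B kinase activity measured by ADP-Glo, which detects ADP formed through a coupled luciferase luminescence read-out.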

CYP2C19 = CYP2C19 (Homo sapiens, UniProt P33261); assay: Inhibition of human CYP2C19 expressed in baculovirus-infected insect cells at 10 uM using Luciferin-H EGE as substrate in presence of NADPH by P450-Glo luminescence assay relative to control; type: ADME; settings: probe Luciferin-H EGE; summary of the method: as §1
Sequence of CYP2C19 (P33261 whole entry): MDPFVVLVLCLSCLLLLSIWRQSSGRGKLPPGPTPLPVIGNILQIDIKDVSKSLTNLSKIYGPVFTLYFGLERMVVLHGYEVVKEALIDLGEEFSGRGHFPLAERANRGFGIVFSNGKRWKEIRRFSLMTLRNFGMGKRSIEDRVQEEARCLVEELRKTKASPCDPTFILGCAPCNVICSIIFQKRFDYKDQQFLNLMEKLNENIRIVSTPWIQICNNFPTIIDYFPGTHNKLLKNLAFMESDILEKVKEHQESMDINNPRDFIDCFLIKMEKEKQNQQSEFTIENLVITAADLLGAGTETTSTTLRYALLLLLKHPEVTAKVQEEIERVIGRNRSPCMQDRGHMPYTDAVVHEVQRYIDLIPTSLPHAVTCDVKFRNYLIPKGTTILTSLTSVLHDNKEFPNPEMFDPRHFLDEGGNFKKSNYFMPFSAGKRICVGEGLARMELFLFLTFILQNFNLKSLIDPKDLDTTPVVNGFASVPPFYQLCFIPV

[3] = Cytotoxicity against human THP1 cells by MTT assay; type: cell-based; settings: THP-1 cells
Summary of the method: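 THP-1 cells differentiated to macrophages with PMA, viability read by colorimetric MTT. CC50 and NOAEL are the arithmetic mean of at least two independent determinations, each run in triplicate.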

[4] = Cytotoxicity against human […] cells assessed as cell growth at 10 uM by Cell titer-Glo assay relative to control; type: cell-based; settings: WI-38 cells, read-out: Activity; summary of the method: as §2
[5] = tested on: Trypanosoma brucei brucei; assay: Anti-parasitic activity against bloodstream form of Trypanosoma brucei brucei Lister 427 at 10 uM after 72 hrs by resazurin-based assay relative to control; type: functional; settings: Lister 427, 72 h
Summary of the method: (§3)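 Bloodstream-form T. brucei, modified resazurin-based viability assay. EC50 is the arithmetic mean of at least two independent determinations, each run in triplicate.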

Trypanosoma cruzi = assay: Anti-parasitic activity against Trypanosoma cruzi Y promastigotes infected in HG39 cells at 10 uM by qPCR analysis relative to control; type: functional, cell-based; settings: in the assay text read “trypomastigotes” for “promastigotes”
Summary of the method: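 Confluent HG39 cells (3 x 10^6 per well) infected at a 1:1 ratio with blood-derived T. cruzi Y strain trypomastigotes. Growth inhibition was read as parasite gDNA by TaqMan probe-based quantitative real-time PCR.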

786-0 = assay: Mitochondrial toxicity in human 786-O cells at 10 uM by mitotracker red chloromethyl-Xrosamine staining based-uptake method relative to control; type: cell-based; settings: 786-0, 10 µM
Summary of the method: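 786-O renal carcinoma cells kept in RPMI-1640 with 2 mM glutamine, 10% v/v FCS, streptomycin 100 µg/ml and penicillin G 100 U/ml. Mitochondrial toxicity monitored by MitoTracker Red CMXRos uptake with high-content imaging.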

[6] = tested on: Trypanosoma brucei brucei; assay: Anti-parasitic activity against bloodstream form of Trypanosoma brucei brucei Lister 427 after 72 hrs by resazurin-based assay; type: functional; settings: Lister 427, 72 h; summary of the method: as §3
[7] = Selectivity index, ratio of CC50 for human THP1 cells to EC50 for anti-parasitic activity against bloodstream form of Trypanosoma brucei brucei Lister 427; type: toxicity; settings: THP-1 cells, read-out: Ratio CC50/EC50
Summary of the method: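 SI = CC50 in PMA-differentiated THP-1 macrophages (MTT) divided by the antiparasitic EC50.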

Leishmania infantum = assay: Anti-parasitic activity against Leishmania infantum amastigotes infected in human THP1 cells at 50 uM after 5 days by Giemsa staining based assay relative to control; type: functional, cell-based; settings: THP-1, 120 h
Summary of the method: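 Intracellular L. infantum amastigotes in host cells, imaged by high-content automated imaging. Host cell number, infected cells and parasites per infected cell were counted. Infection Ratio = infected cells / total cells.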

Sequence of CYP3A4 (P08684 whole entry): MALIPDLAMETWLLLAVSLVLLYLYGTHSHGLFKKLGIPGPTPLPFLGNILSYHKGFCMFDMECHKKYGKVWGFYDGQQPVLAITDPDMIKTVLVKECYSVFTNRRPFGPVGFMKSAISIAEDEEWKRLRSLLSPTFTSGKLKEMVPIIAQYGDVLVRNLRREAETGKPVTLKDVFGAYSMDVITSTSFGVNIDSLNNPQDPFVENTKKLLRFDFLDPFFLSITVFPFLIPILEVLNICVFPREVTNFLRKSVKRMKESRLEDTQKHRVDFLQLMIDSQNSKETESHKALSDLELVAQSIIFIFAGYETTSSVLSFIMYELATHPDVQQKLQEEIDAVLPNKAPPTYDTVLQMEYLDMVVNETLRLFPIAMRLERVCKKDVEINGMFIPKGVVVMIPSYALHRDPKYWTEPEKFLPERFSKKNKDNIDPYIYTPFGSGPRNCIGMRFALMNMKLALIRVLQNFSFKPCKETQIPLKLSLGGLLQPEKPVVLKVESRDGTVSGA

| Compound | inhibition at 10 µM (CYP3A4) [%] | inhibition at 10 µM (hERG (KCNH2)) [%] | logP [1] | inhibition at 10 µM (CYP2D6) [%] | inhibition at 10 µM (CYP2C9) [%] | inhibition at 10 µM (CYP1A2) [%] | viability at 10 µM [2] [%] | inhibition at 1 h, 10 µM (Aurora kinase B) [%] | inhibition at 10 µM (CYP2C19) [%] | CC50 [3] [nM] | viability at 10 µM [4] [%] | inhibition at 10 µM [5] [%] | inhibition at 10 µM (Trypanosoma cruzi) [%] | Activity (786-0) [%] | EC50 [6] [nM] | selectivity ratio [7] | other results |
| --- | --- | --- | --- | --- | --- | --- | --- | --- | --- | --- | --- | --- | --- | --- | --- | --- | --- |
| COc1ccc(/C=C/C(=O)c2ccc(OC)cc2O)cc1 | 5 | 2.7 | 3.88 | 47.7 | 21.7 | 39.6 | 102 | 107 | 34.2 | > 100000 | 14.2 | 18 | 47 | 14.2 | – | – | – |
| COc1ccc(C(=O)/C=C/c2c(OC)cccc2OC)c(O)c1 | 11.8 | 18.8 | 3.51 | 17.1 | -25.6 | 52.8 | 48.2 | 92.1 | 74.9 | > 100000 | 0.1 | 98 | 0 | 0 | 3400 | ≥ 29 | – |
| COc1cccc(-c2oc3ccccc3c(=O)c2O)c1 | – | – | – | – | – | – | – | – | – | – | – | – | – | – | 2320 | 4 | – |
| COc1cccc(/C=C/C(=O)c2cc(OC)ccc2O)c1 | 14.3 | 17.6 | 3.87 | 52.2 | -31.7 | 84.2 | 116 | -15.1 | 69.6 | > 25000 | 87.5 | 100 | 28 | 13.4 | 2100 | ≥ 12 | inhibition at 50 µM (Leishmania infantum): 14% |
| COc1ccc2c(=O)c(O)c(-c3cc(OC)c(OC)c(OC)c3)oc2c1 | – | – | – | – | – | – | – | – | – | – | – | – | – | – | 1170 | 17 | – |
| COc1ccc2oc(-c3ccc(OC)c(OC)c3)c(O)c(=O)c2c1 | – | – | – | – | – | – | – | – | – | – | – | – | – | – | 2020 | 5 | – |
| COc1ccc(O)c(C(=O)/C=C/c2ccc(OC)c(OC)c2)c1 | -2.7 | 15.9 | 3.52 | 93.7 | -26.9 | 60 | 116 | -10.1 | 21.4 | > 50000 | 114 | 15 | 0 | -9.5 | – | – | inhibition at 50 µM (Leishmania infantum): 16% |
| COc1ccc(-c2oc3ccc(OC)cc3c(=O)c2O)cc1 | – | – | – | – | – | – | – | – | – | – | – | – | – | – | 20100 | 1 | – |
| COc1cccc(-c2oc3cc(OC)ccc3c(=O)c2O)c1 | – | – | – | – | – | – | – | – | – | – | – | – | – | – | 1140 | 8 | – |
| COc1ccc(/C=C/C(=O)c2cc(OC)ccc2O)cc1 | 6.2 | 42.1 | 3.87 | 79.6 | 25.8 | 85.2 | 91.3 | 107 | 47.3 | > 100000 | 15.8 | 9 | 9 | 15.8 | – | – | – |
| COc1cccc(-c2oc3ccc(OC)cc3c(=O)c2O)c1 | – | – | – | – | – | – | – | – | – | – | – | – | – | – | 1430 | 10 | – |
| COc1cccc(/C=C/C(=O)c2ccccc2O)c1 | -1.4 | 11.3 | 3.94 | -8.4 | 17.1 | 85.6 | 105 | -6.6 | 76.2 | > 25000 | 118 | 100 | 46 | 6.2 | 1300 | ≥ 19 | inhibition at 50 µM (Leishmania infantum): 11% |
| COc1ccc(-c2oc3cc(OC)ccc3c(=O)c2O)cc1 | – | – | – | – | – | – | – | – | – | – | – | – | – | – | 1100 | 9 | – |
| COc1ccc2c(=O)c(O)c(-c3ccc(OC)c(OC)c3)oc2c1 | – | – | – | – | – | – | – | – | – | – | – | – | – | – | 2990 | 8 | – |
| C=CC(C)(C)c1cc(/C=C/C(=O)c2ccc(O)cc2)c(OC)cc1O [LICOAGROCHACONE A] | – | – | 4.74 | – | – | – | – | – | – | – | – | – | – | – | – | – | – |
| CCCCCCCCCCCCCCCCOP(=O)([O-])OCC[N+](C)(C)C [MILTEFOSINE] | – | – | – | – | – | – | – | – | – | – | – | – | – | – | – | – | EC50 (Leishmania infantum): 2650 nM |
| CC1CS(=O)(=O)CCN1/N=C/c1ccc([N+](=O)[O-])o1 (configuration not stated) [NIFURTIMOX] | – | – | – | – | – | – | – | – | – | – | – | – | – | – | – | – | EC50 (Trypanosoma cruzi): 2200 nM |

Reference: ChEMBL document CHEMBL3997782, “Methoxylated 2'-hydroxychalcones as antiparasitic hit compounds” (Eur J Med Chem, 2017)
